Published values gathered from unrelated publications.
Lines come from different studies, so protocols differ.
M-phase phosphoprotein 8 chromodomain: M-phase phosphoprotein 8, chromodomain (Homo sapiens, UniProt Q99549)
ESR1: Estrogen receptor (ESR1, Homo sapiens, UniProt P03372)

CCN(CCCC[C@H](NC(=O)[C@H](CC(C)C)NC(=O)[C@H](C)NC(=O)[C@H](Cc1ccccc1)NC(=O)c1ccc(N(C)C)cc1)C(=O)N[C@@H](CO)C(N)=O)C(C)C
IC50 (M-phase phosphoprotein 8 chromodomain; cell-free assay, TR-FRET): 0.38 µM

Cc1cc(O)cc(C)c1C[C@H](N)C(=O)N[C@H](C)C(=O)NCC(=O)N[C@@H](Cc1ccc(Cl)cc1)C(=O)N(C)CCC[C@@]1(c2ccc(F)cc2)OCc2cc(C#N)ccc21
Ki (Alpha-2C adrenergic receptor (ADRA2C, Homo sapiens, UniProt P18825); ligand displacement, radioligand): 0.24 µM

CC[n+]1c(-c2ccccc2)c2cc(N)ccc2c2ccc(N)cc21
IC50 (AChE (Phlebotomus papatasi, UniProt M1F887); enzyme activity, inhibitor): 14.1 µM

N[C@@H](Cc1ccc(O)cc1)C(=O)O
Kd (Iodotyrosine deiodinase (Haliscomenobacter hydrossis, UniProt F4KU78); binding, fluorescence): > 1200 µM

Oc1ccc(-c2cccc(Cl)c2)cc1Cl
EC50 (ESR1; reporter gene, agonist, luciferase): 8.2 µM

c1cc[c]([Sn]([c]2ccccc2)[c]2ccccc2)cc1
EC50 (Peroxisome proliferator-activated receptor gamma (Pparg, Mus musculus, UniProt P37238); reporter gene, agonist, luciferase): 0.07 µM

CCN(CCCC[C@H](NC(=O)[C@H](CC(C)C)NC(=O)[C@H](C)NC(=O)[C@H](Cc1ccccc1)NC(=O)c1ccncc1)C(=O)N[C@@H](CO)C(N)=O)C(C)C
IC50 (M-phase phosphoprotein 8 chromodomain; cell-free assay, TR-FRET): 0.99 µM

CCCCCNC(=N)N/N=C/c1c[nH]c2ccc(OC)cc12
EC50 (5-hydroxytryptamine receptor 1A (HTR1A, Homo sapiens, UniProt P08908); calcium signal, agonist, fluorescence): 18 µM

Oc1ccc(-c2ccc(Cl)cc2)c(Cl)c1
EC50 (ESR1; reporter gene, agonist, luciferase): 0.1 µM

C[C@H]1CCC[C@H](O)CCC/C=C/c2cc(O)cc(O)c2C(=O)O1
EC50 (ESR1; reporter gene, agonist, luciferase): 0.00013 µM

CCN(CCCC[C@H](NC(=O)[C@H](CC(C)C)NC(=O)[C@H](C)NC(=O)[C@H](Cc1ccccc1)NC(=O)c1ccc(Br)c(N)c1)C(=O)N[C@@H](CO)C(N)=O)C(C)C
IC50 (M-phase phosphoprotein 8 chromodomain; cell-free assay, TR-FRET): 0.29 µM

O=c1c2ccccc2[se]n1-c1ccccc1
IC50 (Leucine-rich repeat serine/threonine-protein kinase 2 (LRRK2, Homo sapiens, UniProt Q5S007, G2019S); enzyme activity, inhibitor, radiometric): 1.86 µM

Oc1ccc(-c2cc(Cl)ccc2Cl)c(Cl)c1
EC50 (ESR1; reporter gene, agonist, luciferase): 0.2 µM

CCN(CCCC[C@H](NC(=O)[C@H](CC(C)C)NC(=O)[C@H](C)NC(=O)[C@H](Cc1cccnc1)NC(=O)c1cccnc1)C(=O)N[C@@H](CO)C(N)=O)C(C)C
IC50 (M-phase phosphoprotein 8 chromodomain; cell-free assay, TR-FRET): 1.8 µM
